Converted amounts (≈) assume the structure as drawn. Where two headings read alike, the source gives them in different places.

Data set [1] concerns methicillin-resistant Staphylococcus epidermidis (MRSE). The data set is described as follows: Antimicrobial susceptibility. Type of data set: cell-based. As to conditions: for MIC: Staphylococcus epidermidis, MRSE; for MIC^1: MRSE isolate from sample 1 of periprosthetic fluid at diagnosis; for MIC^2: MRSE isolate from sample 2 of periprosthetic fluid at diagnosis. In a few lines: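 Two MRSE isolates, each recovered from a separate sample of periprosthetic fluid taken by sterile drainage at diagnosis. A susceptibility profile was recorded for each isolate.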

The test system of data set [2] is shoulder PJI caused by methicillin-resistant Staphylococcus epidermidis (MRSE). Nature of the data set: Clinical course of shoulder prosthetic joint infection under oritavancin. As to conditions: ten sequential doses of 1200 mg over 28 weeks; single patient. Type of data set: in vivo, human (patient).
The next data set relates to Gram-positive infections. As to conditions: 30 of 32 patients who received at least two doses of oritavancin; cited from earlier work.

The MIC is the smallest concentration in the dilution series that meets the test's criterion for growth inhibition. For `CC1(C)S[C@@H]2[C@H](NC(=O)[C@H](N)c3ccccc3)C(=O)N2[C@H]1C(=O)O` [Ampicillin], in data set [1] (read-out: MIC^1), the MIC was > 2 µg/mL.

On to `O=C(O)c1cn(C2CC2)c2cc(N3CCNCC3)c(F)cc2c1=O` [Ciprofloxacin], for which the MIC in data set [1] (read-out: MIC^1) and in data set [1] (read-out: MIC^2) was > 4 µg/mL throughout.

As to `CCC[C@@H]1C[C@@H](C(=O)N[C@@H]([C@H]2O[C@H](SC)[C@H](O)[C@@H](O)[C@H]2O)[C@H](C)Cl)N(C)C1` [Clindamicin], the MIC in data set [1] (read-out: MIC^1) is ≤ 0.25 µg/mL; in data set [1] (read-out: MIC^2) it was 0.25 µg/mL (≈ 0.588 µM).

Turning to `CC[C@H]1OC(=O)[C@H](C)[C@@H](O[C@H]2C[C@@](C)(OC)[C@@H](O)[C@H](C)O2)[C@H](C)[C@@H](O[C@@H]2O[C@H](C)C[C@H](N(C)C)[C@H]2O)[C@](C)(O)C[C@@H](C)C(=O)[C@H](C)[C@@H](O)[C@]1(C)O` [Eritromicin], in data set [1], the “MIC^1” value was ≤ 0.25 µg/mL and the “MIC^2” value came to 1 µg/mL (≈ 1.36 µM).

For the compound `C[C@@H]1O[C@@H]1P(=O)(O)O` [Fosfomicin c/G6P, Fosfomicin], the “MIC^1” value in data set [1] was ≤ 16 µg/mL.

Regarding `CC(=O)O[C@H]1C[C@@]2(C)[C@@H](C[C@@H](O)[C@H]3[C@@]4(C)CC[C@@H](O)[C@@H](C)[C@@H]4CC[C@@]32C)/C1=C(\CCC=C(C)C)C(=O)O` [Fusidic Acid], the MIC is > 8 µg/mL in data set [1] (read-out: MIC^1) and 16 µg/mL (≈ 31 µM) in data set [1] (read-out: MIC^2).

Consider `CNC(C)C1CCC(N)C(OC2C(N)CC(N)C(OC3OCC(C)(O)C(NC)C3O)C2O)O1` (centres unmarked) [Gentamicin], for which the MIC in data set [1] (read-out: MIC^1) is ≤ 1 µg/mL; in data set [1] (read-out: MIC^2) it was ≤ 0.5 µg/mL.

As to `CC(=O)NC[C@H]1CN(c2ccc(N3CCOCC3)c(F)c2)C(=O)O1` [Linezolid], the values for the MIC in data set [1] (read-out: MIC^1) and in data set [1] (read-out: MIC^2) were 1 µg/mL (≈ 2.96 µM) and 2 µg/mL (≈ 5.93 µM), respectively.

Turning to `COc1c(N2C[C@@H]3CCCN[C@@H]3C2)c(F)cc2c(=O)c(C(=O)O)cn(C3CC3)c12` [Moxifloxacin], in data set [1] (read-out: MIC^1), the MIC was > 1 µg/mL.

On to `CN[C@H](CC(C)C)C(=O)N[C@H]1C(=O)N[C@@H](CC(N)=O)C(=O)N[C@H]2C(=O)N[C@H]3C(=O)N[C@H](C(=O)N[C@H](C(=O)O)c4cc(O)cc(O)c4-c4cc3ccc4O)[C@H](O[C@H]3C[C@](C)(N)[C@@H](O)[C@H](C)O3)c3ccc(c(Cl)c3)Oc3cc2cc(c3O[C@@H]2O[C@H](CO)[C@@H](O)[C@H](O)[C@H]2O[C@H]2C[C@](C)(NCc3ccc(-c4ccc(Cl)cc4)cc3)[C@@H](O)[C@H](C)O2)Oc2ccc(cc2Cl)[C@H]1O` [Oritavancin], for which the side effects result in data set [2] was “no side effects reported”. In the data set on Gram-positive infections, the clinical success is on record as 93.8%.

With `Cc1onc(-c2ccccc2)c1C(=O)N[C@@H]1C(=O)N2[C@@H]1SC(C)(C)[C@@H]2C(=O)O` [Oxacillin], the MIC in data set [1] (read-out: MIC^1) and in data set [1] (read-out: MIC^2) was > 2 µg/mL each time.

On to `CO[C@H]1/C=C/O[C@@]2(C)Oc3c(C)c(O)c4c(O)c(c(/C=N/N5CCN(C)CC5)c(O)c4c3C2=O)NC(=O)/C(C)=C\C=C\[C@H](C)[C@H](O)[C@@H](C)[C@@H](O)[C@@H](C)[C@H](OC(C)=O)[C@@H]1C` [Rifampin], for which the MIC is > 1 µg/mL in data set [1] (read-out: MIC^1) and > 2 µg/mL in data set [1] (read-out: MIC^2).

Consider `CN(C)[C@@H]1C(O)=C(C(N)=O)C(=O)[C@@]2(O)C(O)=C3C(=O)c4c(O)cccc4[C@@](C)(O)[C@H]3C[C@@H]12` [Tetraciclin], for which, in data set [1], the “MIC^1” value came out at 1 µg/mL (≈ 2.25 µM) and the “MIC^2” value was 2 µg/mL (≈ 4.5 µM).

Consider `CN(C)c1cc(NC(=O)CNC(C)(C)C)c(O)c2c1C[C@H]1C[C@H]3[C@H](N(C)C)C(O)=C(C(N)=O)C(=O)[C@@]3(O)C(O)=C1C2=O` [Tigeciclin], for which, in data set [1], the “MIC^1” value is ≤ 0.25 µg/mL and the “MIC^2” value came to 0.25 µg/mL (≈ 0.427 µM).

As to Daptomicin, the “MIC^2” value in data set [1] was 0.25 µg/mL.

As for Teicoplanin, in data set [1], the “MIC^1” value was < 2 µg/mL.

In the case of Vancomicin, in data set [1], the “MIC^1” value was found to be 2 µg/mL and the “MIC^2” value was ≤ 0.5 µg/mL.

These data come from paper PMC11584596 (IDCases, 2024).
